A short description of data set [1]: Plasma pharmacokinetics of gemcitabine. Format: in vivo, human. As to conditions: for Tmax / AUC / Cmax: human, plasma, intravenous; for Cmax: Gemcitabine Cmax; for effect of multiple doses of lonafarnib on the pharmacokinetics of gemcitabine: Day 15 versus Day 1.
A short description of data set [2]: Multiple-dose plasma pharmacokinetics of lonafarnib. Format: in vivo, human. The note with it: for AUC / Cmax / Tmax / half-life: human, plasma, oral; for AUC: Lonafarnib AUC (τ), 12 hour dosing interval; for Cmax: Lonafarnib Cmax; for Tmax: Lonafarnib Tmax (median); for half-life: Lonafarnib T½. Put shortly: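 Patients with advanced cancer took oral drug twice daily with food continuously, plus 30 min IV gemcitabine on days 1, 8, 15 of 28-day cycles. The evening dose was withheld on […]. Plasma was sampled on day 15 of cycles 1 and 2, pre-dose and to 24 h. LC-MS/MS had LLOQ 5.00 ng/mL.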

Another data set concerns the target farnesyl transferase (Homo sapiens, UniProt P49354+P49356). Briefly: Prelamin A accumulation in buccal mucosal cells. Type of data set: in vivo. As to conditions: buccal mucosal swabs, cycle 1 day 15 versus day 1; 10 of 17 samples.
[3] abbreviates: lonafarnib 100 mg BID+gemcitabine 750 mg/m2, cycle 1 day 15, n=4.
[4] abbreviates: lonafarnib 100 mg BID+gemcitabine 750 mg/m2, cycle 2 day 15, n=3.
The mark [5] stands for this setting: lonafarnib 100 mg BID+gemcitabine 1000 mg/m2, cycle 1 day 15, n=3.
Where [6] appears, read: lonafarnib 200 mg BID+gemcitabine 600 mg/m2, cycle 2 day 15, n=4.

A word on the Tmax: it is the time from dosing to the highest level. Broadly, the AUC is the area under the concentration-time curve, a measure of exposure. Read a low AUC as less exposure. By Cmax is commonly meant the maximum level reached in the sampled fluid or tissue. Consider `Nc1ccn([C@@H]2O[C@H](CO)[C@@H](O)C2(F)F)c(=O)n1` [Gemcitabine], for which the Tmax in data set [1] (600 mg/m2, Gemcitabine Tmax (median), lonafarnib 200 mg BID+gemcitabine 600 mg/m2, cycle 1 Day 1 (gemcitabine alone), n=6) is 0.38 h; in data set [1] (750 mg/m2, Gemcitabine Tmax (median), lonafarnib 100 mg BID+gemcitabine 750 mg/m2, cycle 1 Day 1 (gemcitabine alone), n=4) it was 0.5 h; in data set [1] (750 mg/m2, Gemcitabine Tmax (median), lonafarnib 150 mg BID+gemcitabine 750 mg/m2, cycle 1 Day 1 (gemcitabine alone), n=2), 0.25 h; in data set [1] (1000 mg/m2, Gemcitabine Tmax (median), lonafarnib 100 mg BID+gemcitabine 1000 mg/m2, cycle 1 Day 1 (gemcitabine alone), n=2), 0.38 h; in data set [1] (Gemcitabine Tmax (median), lonafarnib 100 mg BID+gemcitabine 750 mg/m2, cycle 1 Day 15 (with lonafarnib), n=4), 0.5 h; in data set [1] (Gemcitabine Tmax (median), lonafarnib 100 mg BID+gemcitabine 1000 mg/m2, cycle 1 Day 15 (with lonafarnib), n=3), 0.25 h. Further, the Tmax in data set [1] (Gemcitabine Tmax (median), lonafarnib 200 mg BID+gemcitabine 600 mg/m2, cycle 1 Day 15 (with lonafarnib), n=7) was 0.25 h. The AUC is 5380 ng·h/mL in data set [1] (750 mg/m2, Gemcitabine AUC (τ), lonafarnib 100 mg BID+gemcitabine 750 mg/m2, cycle 1 Day 1 (gemcitabine alone), n=4); 7890 ng·h/mL in data set [1] (Gemcitabine AUC (τ), lonafarnib 100 mg BID+gemcitabine 750 mg/m2, cycle 1 Day 15 (with lonafarnib), n=4); 5060 ng·h/mL in data set [1] (Gemcitabine AUC (τ), lonafarnib 100 mg BID+gemcitabine 1000 mg/m2, cycle 1 Day 15 (with lonafarnib), n=3); 4970 ng·h/mL in data set [1] (Gemcitabine AUC (τ), lonafarnib 200 mg BID+gemcitabine 600 mg/m2, cycle 1 Day 15 (with lonafarnib), n=7). Besides, the Cmax in data set [1] (lonafarnib 100 mg BID+gemcitabine 750 mg/m2, cycle 1 Day 15 (with lonafarnib), n=4) came to 15000 ng/mL; in data set [1] (lonafarnib 100 mg BID+gemcitabine 1000 mg/m2, cycle 1 Day 15 (with lonafarnib), n=3) it was 9800 ng/mL; in data set [1] (lonafarnib 200 mg BID+gemcitabine 600 mg/m2, cycle 1 Day 15 (with lonafarnib), n=7), 11200 ng/mL.
What is called half-life is the time in which the quantity being followed falls by half. On to `NC(=O)N1CCC(CC(=O)N2CCC([C@H]3c4ncc(Br)cc4CCc4cc(Cl)cc(Br)c43)CC2)CC1` [Lonafarnib], for which, in data set [2] (setting [3]), the AUC was found to be 6000 ng·h/mL, the Cmax stood at 717 ng/mL, the Tmax worked out at 5 h and the half-life was 5.21 h. In addition, in data set [2] (setting [4]), the AUC amounted to 6030 ng·h/mL, the Cmax is 757 ng/mL, the Tmax came out at 4 h and the half-life was 3.5 h. In addition, in data set [2] (setting [5]), the AUC amounted to 8200 ng·h/mL, the Cmax came out at 1010 ng/mL, the Tmax was 4 h and the half-life was 3.8 h. Besides, in data set [2] (setting [6]), the AUC was determined as 14500 ng·h/mL, the concentration peaked (Cmax) at 1880 ng/mL, the Tmax was 5 h and the half-life was 4.78 h. Besides, in data set [2] (log-transformed data), the “90% confidence interval for the AUC(τ) point estimate, Cycle 2 Day 15 to Cycle 1 Day 15” value is reported as 76.2–145% and the “AUC(τ) point estimate, Cycle 2 Day 15 compared to Cycle 1 Day 15” value is 105%. The “mean total body clearance (CL/F), range over dose levels” value in data set [2] (twice daily multiple doses with weekly gemcitabine) is 163 to 594 mL/min. In data set [1], the “effect of multiple doses of lonafarnib on the pharmacokinetics of gemcitabine” value is listed as “no apparent effect”. Also, the “effect of multiple doses of lonafarnib on the pharmacokinetics of gemcitabine” value in data set [1] (listed as lonafarnib) was “no important effect”. Besides, the “samples showing prelamin A accumulation after treatment” value at farnesyl transferase was found to be 59%.

The values are drawn from PMC4101887 (Cancer investigation, 2011).
